In the library only some 3.1% were active in any assay of this set; here they are far more common.
rCAG binder: molecules binding r(CAG) RNA repeats; r(CAG) RNA repeat, TO-PRO-1 dye displacement fluorescence; inhibition, % at 3 µM; actives 1.3% (n = 370,000);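 active = inhibition above the plate cutoff, the mean of all test compounds on that plate plus 3 SD, cut at about 35% in these data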;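 note: higher means more dye released from RNA so lower well fluorescence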
LEDGF integ inh: blocks HIV-1 LEDGF/p75-dependent DNA integration; TR-FRET IN-LEDGF/p75 DNA integration, Eu/Cy5; inhibition, % at 3.7 µM; actives 0.64% (n = 370,000); AID 743269;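 active = inhibition above the screen-wide mean plus 3 SD, cut at about 13% in these data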;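 note: signal is the Cy5 over europium emission ratio at 671 and 618 nm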
MBD2 DNA inh: blocks human MBD2 binding to methylated DNA; actives 0.31% (n = 370,000); AID 686964; TR-FRET, MBD2 binding to methylated oligonucleotide; Q9UBB5; inhibition, % at 4.4 µM; in the data active = inhibition above about 13%
UHRF1 binding: blocks human UHRF1 binding to methylated DNA | UHRF1 binding to methylated oligo, TR-FRET | AID 687016 | Q96T88 | inhibition, % at 4.4 µM | actives 0.75% (n = 370,000); in the data active = inhibition above about 21%;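 note: UHRF1 SRA domain binding a hemimethylated CpG hairpin DNA probe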
Target sequence (Q96T88 whole entry, looked up, the tested form may be a part): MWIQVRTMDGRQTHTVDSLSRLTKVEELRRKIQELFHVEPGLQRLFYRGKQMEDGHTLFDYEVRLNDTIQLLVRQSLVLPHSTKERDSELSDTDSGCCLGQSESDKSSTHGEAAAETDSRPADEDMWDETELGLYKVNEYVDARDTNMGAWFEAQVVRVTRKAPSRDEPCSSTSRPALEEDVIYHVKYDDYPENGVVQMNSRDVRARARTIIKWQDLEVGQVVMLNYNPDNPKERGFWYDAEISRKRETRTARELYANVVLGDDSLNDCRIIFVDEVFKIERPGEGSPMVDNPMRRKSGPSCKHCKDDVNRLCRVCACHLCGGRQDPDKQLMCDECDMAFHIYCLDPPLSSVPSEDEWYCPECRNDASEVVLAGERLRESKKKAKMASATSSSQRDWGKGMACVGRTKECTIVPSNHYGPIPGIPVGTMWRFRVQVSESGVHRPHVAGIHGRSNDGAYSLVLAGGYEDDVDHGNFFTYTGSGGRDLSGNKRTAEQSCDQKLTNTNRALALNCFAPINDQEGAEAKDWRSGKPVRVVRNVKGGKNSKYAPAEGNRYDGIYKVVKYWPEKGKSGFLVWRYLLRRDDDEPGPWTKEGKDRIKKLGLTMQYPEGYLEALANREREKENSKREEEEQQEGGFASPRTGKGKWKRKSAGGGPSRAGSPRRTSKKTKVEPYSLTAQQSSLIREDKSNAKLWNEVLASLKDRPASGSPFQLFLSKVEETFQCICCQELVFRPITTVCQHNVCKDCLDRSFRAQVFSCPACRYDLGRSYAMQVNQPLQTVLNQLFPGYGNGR
ATG4B inh: inhibitors of human ATG4B cysteine protease; Q9Y4P1; ATG4B cleavage of LC3-PLA2, NBD-HPC fluorescence, 1 h; inhibition, % at 8.33 µM; actives 0.51% (n = 340,000); in the data active = inhibition above about 40%
CSN inh: inhibitors of human CSN-mediated cullin deneddylation; Purified CSN, SCF-Nedd8-OG deneddylation, fluorescence polarization; inhibition, % at 12.5 µM; actives 0.38% (n = 360,000); Q92905;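 active = pattern-corrected inhibition above about 35%, with an unprinted fluorescence ratio check between 0.5 and 1.5, limit read from the data, passing the limit was not always enough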
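Assay system: HEK293T-derived human Csn5 enzyme; quantity: 0.24 nM enzyme; medium: Tris/NaCl/DTT buffer, pH 7.5; also added: substrate SCFSkp2-Nedd8OG, 10 nM; doses: 12.5 µM compound; schedule: 90 min reaction at room temperature; signal: FP; read-out: % inhibition of substrate cleavage by Csn5; benchmarks: substrate-only high control, full reaction low control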
rCAG binder conf: r(CAG) RNA repeat binding, confirmation; shares compounds with rCAG binder; TO-PRO-1 dye displacement fluorescence; inhibition, % at 3 µM; actives 70% (n = 4,300);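 active = inhibition above a per-plate cutoff, the mean inhibition of sample wells plus 3 SD, cut at about 35% in these data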;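 note: loss of TO-PRO-1 fluorescence as compound displaces dye from 1x1 AA loop RNA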
dCAG dye counter: DNA CAG dye complex inhibition counter-screen | shares compounds with rCAG binder | d(CAG) DNA oligo TO-PRO-1 dye displacement, fluorescence | inhibition, % at 3 µM | actives 94% (n = 4,300) | AID 652068;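 active = inhibition above its plate's cutoff, the mean test-well inhibition plus 3 SD, cut at about 4.8% in these data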;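 note: hits displace the dye from DNA and so lower well fluorescence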
DNA CAG DR: DNA CAG dye complex inhibition, dose response counter-screen; shares compounds with rCAG binder; DNA CAG/GTC duplex TO-PRO-1 dye displacement fluorescence; IC50, µM; actives 20% (n = 250); in the data active = IC50 below about 10 µM
Numbers stand for hits.

What do the screens show for `COc1cc(NC(=O)C2CCN(S(=O)(=O)c3ccc4[nH]c(=O)oc4c3)CC2)cc(OC)c1`?
rCAG binder: 36; LEDGF integ inh: inactive; MBD2 DNA inh: inactive; UHRF1 binding: inactive; ATG4B inh: inactive; CSN inh: inactive; rCAG binder conf: inactive; dCAG dye counter: 9.2

How did FC(F)(F)c1cc(Cl)c2nc(-c3ccc(Cl)cc3)c(Cc3ccsc3)n2c1 do in these assays?
rCAG binder: 51; LEDGF integ inh: inactive; MBD2 DNA inh: inactive; UHRF1 binding: inactive; CSN inh: inactive; rCAG binder conf: inactive; dCAG dye counter: 6.1

What do the screens show for `Oc1c(Cl)cc(Cl)cc1/C=N/NC(=S)NC1CC2C=CC1C2` (stereo unspecified)?
rCAG binder: 66; LEDGF integ inh: inactive; MBD2 DNA inh: inactive; UHRF1 binding: inactive; ATG4B inh: inactive; CSN inh: inactive; rCAG binder conf: 81; dCAG dye counter: 47

Results for Cc1ccc(S(=O)(=O)N2C=C(c3ccccc3)c3ccccc3-c3ccccc32)cc1 ?
LEDGF integ inh: inactive; MBD2 DNA inh: inactive; UHRF1 binding: inactive

Results for Cc1ccc(S(=O)(=O)NC(=O)C2(C)CCN2C(=O)c2ccccc2CCc2ccccc2)cc1 (stereo unspecified) ?
rCAG binder: 48; LEDGF integ inh: inactive; MBD2 DNA inh: inactive; UHRF1 binding: inactive; CSN inh: inactive; rCAG binder conf: 48; dCAG dye counter: 14

What do the screens show for `CCCCCCCCN1C(=O)N2Cc3cc(F)ccc3C2CS1(=O)=O` (stereo unspecified)?
rCAG binder: inactive; LEDGF integ inh: inactive; MBD2 DNA inh: inactive; UHRF1 binding: inactive

What do the screens show for `CC(C)N=c1scc(-c2cccs2)n1/N=C/c1ccc(O)c(O)c1O`?
rCAG binder: 46; LEDGF integ inh: inactive; MBD2 DNA inh: inactive; UHRF1 binding: inactive; ATG4B inh: inactive; CSN inh: inactive; rCAG binder conf: 56; dCAG dye counter: 31

Results for CCOc1ccc(/C=C2\SC(=S)N(NS(=O)(=O)c3ccccc3)C2=O)cc1OC ?
rCAG binder: 79; LEDGF integ inh: inactive; MBD2 DNA inh: inactive; UHRF1 binding: inactive; ATG4B inh: inactive; CSN inh: inactive; rCAG binder conf: 71; dCAG dye counter: 35

What do the screens show for `COC(=O)c1ccc(-c2ccc3c(c2)[C@]2(CCC[C@@H](O)[C@@H]2NC(=O)CCc2ccccc2)C(=O)N3Cc2ccccc2)cc1`?
rCAG binder: inactive; LEDGF integ inh: inactive; MBD2 DNA inh: inactive; UHRF1 binding: inactive

Results for O=C(O)c1ccc(N/N=C/c2ccc(-c3cc(Cl)ccc3Cl)o2)cc1 ?
rCAG binder: 45; LEDGF integ inh: inactive; MBD2 DNA inh: inactive; UHRF1 binding: inactive; ATG4B inh: inactive; CSN inh: inactive; rCAG binder conf: 51; dCAG dye counter: 18

What do the screens show for `N#CC(/C(=N/S(=O)(=O)c1cccs1)c1ccccc1)c1nc2ccccc2[nH]1` (stereo unspecified)?
rCAG binder: 42; LEDGF integ inh: inactive; MBD2 DNA inh: inactive; UHRF1 binding: inactive; ATG4B inh: inactive; CSN inh: inactive; rCAG binder conf: inactive; dCAG dye counter: inactive

How did COc1ccc(-n2c(SCC(=O)Nc3ccccc3-c3ccccc3)nnc2-c2ccco2)cc1 do in these assays?
rCAG binder: inactive; LEDGF integ inh: inactive; MBD2 DNA inh: inactive; UHRF1 binding: inactive

Results for C#CCNC(=O)C[C@H]1C[C@@]2(C(=O)OC)C(=C[C@H](C(C)(C)C)O[C@@H]2C)N(Cc2ccc(Cl)cc2Cl)C1=O ?
rCAG binder: inactive; LEDGF integ inh: inactive; MBD2 DNA inh: inactive; UHRF1 binding: inactive

What do the screens show for `COc1ccc(/C=N/Nc2ccc([N+](=O)[O-])cc2S(=O)(=O)N2CCN(C)CC2)cc1`?
rCAG binder: inactive; LEDGF integ inh: inactive; MBD2 DNA inh: inactive; UHRF1 binding: inactive; ATG4B inh: inactive; CSN inh: inactive

Results for O=C(CSc1nnc(Cc2cccs2)n1-c1ccc(Cl)cc1)Nc1ccc(OCc2ccccc2)cc1 ?
rCAG binder: inactive; LEDGF integ inh: inactive; MBD2 DNA inh: inactive; UHRF1 binding: inactive

What do the screens show for `COCC1CN(CCc2ccc(F)cc2)S(=O)(=O)c2c(OCCN3C(=O)[C@@H]4[C@H](C3=O)[C@@H]3C=C[C@H]4C3)cccc2O1` (stereo partly specified)?
rCAG binder: inactive; LEDGF integ inh: inactive; MBD2 DNA inh: inactive; UHRF1 binding: inactive

What do the screens show for `NC(=O)c1sc2nc(-c3cccnc3)ccc2c1N`?
rCAG binder: inactive; LEDGF integ inh: inactive; MBD2 DNA inh: inactive; UHRF1 binding: inactive; ATG4B inh: inactive; CSN inh: inactive

Results for COC(=O)C1=C(C)N(Cc2ccc(Br)cc2)C(=S)NC1c1ccc(OC)cc1 (stereo unspecified) ?
rCAG binder: inactive; LEDGF integ inh: inactive; MBD2 DNA inh: inactive; UHRF1 binding: inactive

Results for COc1cc(NC(=O)CSc2nnc(-c3cc(C)on3)o2)cc(OC)c1 ?
rCAG binder: inactive; LEDGF integ inh: inactive; MBD2 DNA inh: inactive; UHRF1 binding: inactive; ATG4B inh: inactive; CSN inh: inactive

How did C=CCn1cccc(C(=O)Nc2ccc(C)c(C)c2)c1=O do in these assays?
rCAG binder: inactive; LEDGF integ inh: inactive; MBD2 DNA inh: inactive; UHRF1 binding: inactive; ATG4B inh: inactive; CSN inh: inactive

What do the screens show for `COc1ccc(C(=O)OCCCN(C)C2CN(Cc3cn(Cc4ccccc4Cl)nn3)S(=O)(=O)C2)cc1OC` (stereo unspecified)?
rCAG binder: inactive; LEDGF integ inh: inactive; MBD2 DNA inh: inactive; UHRF1 binding: inactive

What do the screens show for `COc1ccc(OC)c(/C=C2\SC(=S)N(Cc3cccnc3)C2=O)c1`?
rCAG binder: inactive; LEDGF integ inh: inactive; MBD2 DNA inh: inactive; UHRF1 binding: inactive; ATG4B inh: inactive; CSN inh: inactive

What do the screens show for `O=C(O)c1cc(S(=O)(=O)N2CCN(S(=O)(=O)c3ccc4ccccc4c3)CC2)ccc1Br`?
rCAG binder: 53.4; LEDGF integ inh: inactive; MBD2 DNA inh: inactive; UHRF1 binding: inactive; ATG4B inh: inactive; CSN inh: inactive; rCAG binder conf: 43.4; dCAG dye counter: 14.8

How did O=C(CCc1ccccc1)N[C@H]1[C@H](O)CCC[C@@]12C(=O)N(Cc1ccccc1)c1ccc(-c3ccccc3)cc12 do in these assays?
rCAG binder: inactive; LEDGF integ inh: inactive; MBD2 DNA inh: inactive; UHRF1 binding: inactive

What do the screens show for `CCc1nnc(NS(=O)(=O)c2ccc(NC(=O)Nc3ccc(OC)cc3)cc2)s1`?
rCAG binder: 54.1; LEDGF integ inh: inactive; MBD2 DNA inh: inactive; UHRF1 binding: inactive; ATG4B inh: inactive; CSN inh: inactive; rCAG binder conf: inactive; dCAG dye counter: 6.9

Results for COc1ccc(NS(=O)(=O)c2cc([N+](=O)[O-])ccc2NN=Cc2ccccc2OCC(=O)O)cc1 ?
rCAG binder: 85; LEDGF integ inh: inactive; MBD2 DNA inh: inactive; UHRF1 binding: inactive; ATG4B inh: inactive; CSN inh: inactive; rCAG binder conf: 88; dCAG dye counter: 63

Bioassay records: PubChem BioAssay, several laboratories
